Screening data (PubChem)
A selection: hits, their analogues and other compounds. The true share with any hit is near 3.3%.
SIAE primary: human SIAE inhibitors, primary screen, biochemical, fluorescence polarization, FP-Rh probe, 1536-well HTS; Sialate O-acetylesterase (Homo sapiens), Q9HAT2; SIAE FP-Rh probe binding; inhibition, % at 9.66 µM; 0.69% of 370,000 active; AID 1053197, 2014;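 active = inhibition above a cutoff: mean of compounds within the control limits plus 3 SD of those, cut at about 17% in these data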;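 also: 0% = plate median of compound wells and 100% = probe without SIAE protein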
UHRF1 MBD2 ctr: UHRF1 methylated DNA binding inhibitors, primary screen, counter-screen for MBD2 inhibitor project, biochemical, TR-FRET, human UHRF1, single concentration | UHRF1 binding to methylated oligo | inhibition, % at 4.4 µM | 0.75% of 370,000 active | AID 687016, 2013; in the data active = inhibition above about 21%;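 also: UHRF1 SRA domain binding a hemimethylated CpG hairpin DNA probe; 0% = median of test compound wells and 100% = reference inhibitor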
TDP2 inh: human TDP2 enzyme inhibitors, primary screen, biochemical, epi absorbance, recombinant enzyme; Tyrosyl-DNA phosphodiesterase 2 (Homo sapiens), O95551; T5PNP hydrolysis, p-nitrophenol absorbance 415 nm; inhibition, % at 12.8 µM; 0.34% of 370,000 active; AID 720702, 2013;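 active = inhibition above the mean of all tested compounds plus 3 SD, set per campaign, cut at about 25% in these data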;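 also: 0% = DMSO with enzyme and 100% = buffer with substrate but no TDP2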
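Read-out basis: percent inhibition. System: recombinant human TDP2. Buffer or medium: Mg2+-containing Tris-HCl buffer, pH 7.5. Repeats: single replicate. Timing: reaction 2 h, 37 °C. Benchmarks: high control without enzyme, low control DMSO plus TDP2. Probe or stimulus: 5 mM T5PNP. Doses: 12.8 µM only. Measured by: epi absorbance of p-nitrophenol freed from T5PNP by hydrolysis.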
LEDGF integ inh: blockers of LEDGF/p75-dependent integrase strand transfer – biochemical, TR-FRET, high throughput, primary screen | TR-FRET IN-LEDGF/p75 DNA integration, Eu/Cy5 | 0.64% of 370,000 active | AID 743269, 2014 | HIV-1 integrase (with human LEDGF/p75) | inhibition, % at 3.7 µM;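 active = inhibition above the screen-wide mean plus 3 SD, cut at about 13% in these data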;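 also: signal is the Cy5 over europium emission ratio at 671 and 618 nm; 0% = plate median of compound wells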
PRMT1 inh: PRMT1 methyltransferase inhibitors, primary screen, biochemical, fluorescence polarization. inhibition, % at 2.79 µM. recombinant PRMT1, activity-based probe fluorescence polarization. AID 652257, 2013. 1.3% of 370,000 active. Protein arginine N-methyltransferase 1 (Homo sapiens), Q99873;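 active = inhibition above about 21% made by adding two undisclosed values, limit read from the data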
Target sequence (Q99873 whole entry, looked up): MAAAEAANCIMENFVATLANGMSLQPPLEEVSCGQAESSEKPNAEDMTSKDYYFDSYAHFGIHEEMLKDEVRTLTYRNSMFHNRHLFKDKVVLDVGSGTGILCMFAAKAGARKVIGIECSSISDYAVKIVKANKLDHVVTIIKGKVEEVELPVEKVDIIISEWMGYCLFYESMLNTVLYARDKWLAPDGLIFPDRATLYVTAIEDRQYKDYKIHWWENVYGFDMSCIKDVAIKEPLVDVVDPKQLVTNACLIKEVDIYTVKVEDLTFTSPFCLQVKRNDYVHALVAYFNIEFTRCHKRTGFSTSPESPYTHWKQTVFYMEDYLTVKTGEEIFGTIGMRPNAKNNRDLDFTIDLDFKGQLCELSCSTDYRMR
MBD2 DNA inh: inhibitors of MBD2 binding to methylated DNA, primary screen, biochemical, TR-FRET, DNA-binding domain, human; Methyl-CpG-binding domain protein 2 (Homo sapiens), Q9UBB5; MBD2 binding to methylated oligonucleotide; inhibition, % at 4.4 µM; 0.31% of 370,000 active; in the data active = inhibition above about 13%
PRMT1 confirm: PRMT1 methyltransferase inhibitors, confirmation, biochemical, fluorescence polarization, triplicate; inhibition, % at 2.79 µM; recombinant His-PRMT1, activity-based probe fluorescence polarization; AID 687036, 2013; 42% of 3,300 active; shares compounds with PRMT1 inh;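 active = mean inhibition across replicates above the hit cutoff derived for the earlier primary screen, cut at about 22% in these data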
The depositor's hits bear a star; · = no result shown.

SMILES	SIAE primary	UHRF1 MBD2 ctr	TDP2 inh	LEDGF integ inh	PRMT1 inh	MBD2 DNA inh	PRMT1 confirm
CC/C(=C/c1sc2ccc(C)cc2[n+]1CCO)SC	1	2	5	2	52*	-3	17
CCOc1ccc(N2C(=O)CC(NC3CCN(C(=O)c4cccc(Cl)c4)CC3)C2=O)cc1 (stereo not given)	-6	0	-6	-2	65*	4	2
CO[C@H]([C@H](C)/C=C/N(C)C=O)[C@@H](C)C(O)CC[C@H](C)[C@H](O)[C@H](C)[C@H]1OC(=O)/C=C/C(C)=C/C[C@H](O)C[C@@H]2C=CC[C@@H](C[C@H](OC)[C@@]3(CO3)[C@@H](OC)C[C@@H](OC)[C@@H]1C)O2 (stereo not given in full)	2	1	-2	3	5	-3	·
O=S(=O)(Nc1ccc(Cl)cc1)c1ccc(N2CCOCC2)c(NC(=S)NCCN2CCOCC2)c1	2	-3	9	-2	49*	2	74*
CC1=CC(C)(C)NC(=S)N1c1ccc(C)c(C)c1	3	10	9	2	-5	-2	·
Cc1cc(C)c(S(=O)(=O)/N=C2\C=C(NS(=O)(=O)c3ccccc3)C(=O)c3ccccc32)c(C)c1	9	2	-8	-1	2	1	·
CC(C)C(NC(=O)C1CCCCC1)C(=O)NCCc1ccccc1 (stereo not given)	7	21*	3	-1	25*	6	-1
O=[n+]1c2c(n([O-])c3ccccc31)CCCC2	1	-2	6	1	76*	-6	-2
O=C(NCC(c1ccccc1)c1ccccc1)[C@H](Cc1c[nH]c2ccccc12)NC1(C(=O)NC2CCCCC2)CCC1	-7	5	-13	7	-2	2	·
Nc1cc(=O)[nH]c(SCC(=O)Nc2cc(S(=O)(=O)N3CCOCC3)ccc2Cl)n1	-5	-1	16	2	5	-5	·
COc1ccc(/C=C/C(=O)NCC2COc3ccccc3O2)c(OC)c1 (stereo not given)	-3	-3	-13	3	-3	-3	·
Cc1cc(SCNC(=O)c2ccccc2)ncn1	-2	-1	-6	-5	71*	-1	7
NS(=O)(=O)c1ccc(NC(=S)NC(=O)C2CCCCC2)cc1	-8	4	-19	5	-2	-5	·
O=C(Cc1cccs1)OCC(=O)c1ccco1	-1	6	-6	6	2	-1	·
CC(=O)Nc1cc(-c2ccccc2N(C)C)cn2c(-c3ccc(S(C)(=O)=O)cc3)cnc12	15	-7	5	-4	107*	-3	20
C=CCN=C1NC(c2cccc(Cl)c2)C(C(=O)OC)=C(C)N1Cc1cccc(C(F)(F)F)c1 (stereo not given)	-2	-1	-15	4	-5	-10	·
Cc1ccc(C2CC(=O)N3CN(Cc4ccco4)CSC3=C2C#N)cc1 (stereo not given)	1	-3	6	2	39*	0	4
COc1cccc(NC(=O)Nc2cccs2)c1	4	-4	5	0	-2	4	·
S=c1[nH]nc(-c2cc(-c3ccccc3)n[nH]2)n1N=Cc1cccc(Oc2ccccc2)c1	-7	1	-4	2	9	2	·
O=C(CCc1c[nH]c2ccccc12)Nc1ccc(Nc2cccnc2)c(Br)c1	17	1	-3	-4	4	2	·
Cc1cc(C)n(CC(=O)NC2C(=O)N3C(C(=O)O)=C(CSc4nnc(C)s4)CSC23)n1 (stereo not given)	-5	0	-3	-6	35*	2	20
O=C(NNc1nc2cc3c(cc2s1)OCO3)c1cccc(F)c1	-3	-1	-2	-4	33*	6	11
Cn1nnnc1SCC1=C(C(=O)O)N2C(=O)C(NC(=O)C3CC3c3ccccc3)C2SC1 (stereo not given)	14	0	16	7	28*	-5	13
Cc1ccc2c(c1)c1c(n2CC(O)CN2C(=O)CNC2=O)C(=O)CCC1 (stereo not given)	11	-3	-4	3	33*	-9	1
CCOC(=O)C1=C(CSc2nc3c(cc2C#N)CCC3)OC(N)=C(C#N)C1c1ccccc1 (stereo not given)	-4	-8	3	6	46*	-8	3
SMILES	SIAE primary	UHRF1 MBD2 ctr	TDP2 inh	LEDGF integ inh	PRMT1 inh	MBD2 DNA inh	PRMT1 confirm
COc1ccc(S[C@]2(C(=O)N(C)C)CC(=O)N(C(=O)C3CC3)[C@@H]2c2ccc(OC)cc2)cc1	-2	1	-4	0	42*	1	34*
Oc1ccccc1/C=N/n1c(COc2ccccc2)n[nH]c1=S	-4	3	-25	-8	8	6	·
Cc1ccccc1CNC(=S)OC1CCC12CCC(c1ccccc1)CC2 (stereo not given)	0	1	11	-2	6	3	·
CCc1nnc(NC(=O)c2cc(-c3ccco3)nc3ccccc23)s1	12	18	-3	9	26*	10	12
CCCCSc1nc2c([nH]1)c(=S)n(C)c(=O)n2C	10	-3	-3	-1	1	-6	·
COc1ccc2c(c1)CN1CN(C3CCCC3)S(=O)(=O)CC21 (stereo not given)	1	-5	13	-4	0	-1	·
CC(=O)Nc1ccc(SCC(=O)N(C)CC(=O)Nc2ccccc2Cl)cc1	-1	-3	6	-2	58*	4	61*
C#CC1c2ccccc2CCN1CC=C (stereo not given)	1	-4	3	4	-4	-4	·
CC(C)[C@H](NC(=O)OC(C)(C)C)c1nnc(S(=O)(=O)Cc2c(F)cccc2Cl)o1	-6	17	3	0	30*	-2	21
